Format in all cases: biochemical
In assay [1] the target is Wt-Tau441 (Homo sapiens, UniProt P10636). Description: ThT fluorescence assay of Wt-Tau fibrillization. In short, it runs like this:
(§1)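 Lyophilized full-length Tau441 (wild-type or ΔK280) was diluted to 40 µM stock in 25 mM NaPi, 25 mM NaCl, 2.5 mM EDTA, pH 6.8, and used at 10 µM final with 25 µM ThT. Aggregation was started with 0.0625 µM heparin. Water-dissolved test compound was added at 50, 10 or 1 µM. Fluorescence was followed over time. Curves were fitted to a Boltzmann sigmoid and scaled to maximal control fluorescence; Wt-Tau relative F was taken at 30 h.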

In assay [2] the target is Tau441-ΔK280 (Homo sapiens, UniProt P10636, DEL597-597). The assay is described as follows: ThT fluorescence assay of Tau-ΔK280 fibrillization. The following applies: both 5/1 and 1/1 ratios. In short, it runs like this:
as §1

Assay [3] concerns the target Aβ1-42 (Homo sapiens, UniProt P05067). The assay is described as follows: ThT fluorescence assay of Aβ1-42 fibrillization. The following applies: compound/Aβ1-42 ratio 1/1.

Chain of Aβ1-42 (P05067 672-713): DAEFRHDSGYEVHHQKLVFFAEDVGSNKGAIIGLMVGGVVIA

As for `CN(C)c1ccc2nc3ccc(=[N+](C)C)cc-3sc2c1` [MB, methylthioninium chloride], in assay [1] (compound/Wt-Tau ratio 0.1/1), the “decrease of F versus Wt-Tau control” value was 50%. Besides, in assay [1] (compound/Wt-Tau ratio 1/1, N.A. = no aggregation), the “t1/2, change versus Wt-Tau control” value is recorded as “+55%”. Besides, the “inhibition of the aggregation of Wt-Tau (in words)” value in assay [1] (compound/Wt-Tau ratio 5/1, ThT) was “complete inhibition”. The “inhibition of the aggregation of Tau-ΔK280 (in words)” value in assay [2] was “complete inhibition”.
With `Oc1ccc(/C=C/c2cc(O)cc(O)c2)cc1` [Resveratrol], the “F, change versus Aβ1-42 control” value in assay [3] is reported as -78%.

(Values after publication PMC12489099 (Nature Communications, 2025).)
